Measurements from ChEMBL document CHEMBL1145247, “4-Alkyl and 4,4'-dialkyl 1,2-bis(4-chlorophenyl)pyrazolidine-3,5-dione derivatives as new inhibitors of bacterial cell wall biosynthesis” (Bioorg Med Chem Lett, 2005).
≈ marks a conversion by molar mass, not a printed value.

Columns and labels:
Staphylococcus aureus [1] = assay: Minimum inhibitory concentration against cell wall biosynthesis of methicillin susceptible Staphylococcus aureus GC 4543; format: functional
Outline: (§1)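 Broth microdilution per NCCLS M7-A3 in Mueller–Hinton broth, aerobic. Agents tested as 2-fold serial dilutions, with a final inoculum of 1–5 × 10^5 CFU/mL. Plates incubated 18–22 h at 35 °C in ambient air. MIC read as the endpoint.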

[2] = Minimum inhibitory concentration against cell wall biosynthesis of methicillin-susceptible Coagulase negative staphylococcus GC 646 (MSCNS); format: functional
Outline: (§2)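 Broth microdilution per NCCLS M7-A3. Mueller–Hinton broth for staphylococci and enterococci, 2-fold serial dilutions of agent. Final inoculum 1–5 × 10^5 CFU/mL.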

Streptococcus pneumoniae [3] = assay: Minimum inhibitory concentration against cell wall biosynthesis of penicillin resistant Streptococcus pneumoniae GC 1894 (PRSP) in the presence of 4% bovine serum albumin; format: functional
[4] = target: UDP-N-acetylglucosamine 1-carboxyvinyltransferase (Escherichia coli K-12, UniProt P0A749); assay: Inhibitory concentration against MurA enzyme in Escherichia coli
Outline: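 Enzyme preincubated with inhibitor 10 min at 37 °C before substrates were added. Reaction ran 30 min at 37 °C and was stopped with malachite green reagent (0.03% malachite green, 1.4% ammonium molybdate, 1.3 N HCl) for phosphate read-out.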

[5] = target: T1, UDP-N-acetylenolpyruvoylglucosamine reductase (Escherichia coli K-12, UniProt P08373); assay: Inhibitory concentration against MurB enzyme in Escherichia coli
T1 sequence (P08373 whole entry): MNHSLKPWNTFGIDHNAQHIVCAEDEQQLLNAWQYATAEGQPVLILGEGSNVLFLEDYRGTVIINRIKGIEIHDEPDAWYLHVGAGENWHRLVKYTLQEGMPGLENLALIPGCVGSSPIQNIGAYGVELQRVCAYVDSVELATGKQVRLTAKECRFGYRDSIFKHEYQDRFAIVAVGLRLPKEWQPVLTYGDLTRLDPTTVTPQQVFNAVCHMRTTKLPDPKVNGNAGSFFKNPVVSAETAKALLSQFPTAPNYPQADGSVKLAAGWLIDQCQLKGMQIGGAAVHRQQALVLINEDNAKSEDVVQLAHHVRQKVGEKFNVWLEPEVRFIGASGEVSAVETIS
Outline: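 Enzyme (20 nM) preincubated 20 min with inhibitor, then substrates added to final 50 µM EP-UNAG and 100 µM NADPH. Activity followed spectrophotometrically. At least six inhibitor concentrations between 1.5 and 50 µM per compound. IC50 from sigmoid Hill curve fit (0–100).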

Staphylococcus aureus [6] = assay: Minimum inhibitory concentration against cell wall biosynthesis of methicillin resistant Staphylococcus aureus GC 1131; format: functional; outline: as §1
Escherichia coli [7] = assay: Minimum inhibitory concentration against cell wall biosynthesis of Escherichia coli GC 4559; format: functional; outline: as §2
Streptococcus pneumoniae [8] = assay: Minimum inhibitory concentration against cell wall biosynthesis of penicillin resistant Streptococcus pneumoniae GC 1894 (PRSP); format: functional
Outline: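 Broth microdilution per NCCLS M7-A3, using Mueller–Hinton broth supplemented with 5% sheep blood. Agents tested as 2-fold serial dilutions, with a final inoculum of 1–5 × 10^5 CFU/mL.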

Enterococcus faecalis [9] = assay: Minimum inhibitory concentration against cell wall biosynthesis of vancomycin resistant Enterococcus faecalis GC 2242 (VRE); format: functional; outline: as §1
Escherichia coli [10] = assay: Minimum inhibitory concentration against cell wall biosynthesis of Escherichia coli GC 4560; format: functional
Enterococcus faecalis [11] = assay: Minimum inhibitory concentration against cell wall biosynthesis of vancomycin susceptible (ATCC) Enterococcus faecalis GC 4555; format: functional; outline: as §2

Sequence of UDP-N-acetylglucosamine 1-carboxyvinyltransferase (P0A749 whole entry): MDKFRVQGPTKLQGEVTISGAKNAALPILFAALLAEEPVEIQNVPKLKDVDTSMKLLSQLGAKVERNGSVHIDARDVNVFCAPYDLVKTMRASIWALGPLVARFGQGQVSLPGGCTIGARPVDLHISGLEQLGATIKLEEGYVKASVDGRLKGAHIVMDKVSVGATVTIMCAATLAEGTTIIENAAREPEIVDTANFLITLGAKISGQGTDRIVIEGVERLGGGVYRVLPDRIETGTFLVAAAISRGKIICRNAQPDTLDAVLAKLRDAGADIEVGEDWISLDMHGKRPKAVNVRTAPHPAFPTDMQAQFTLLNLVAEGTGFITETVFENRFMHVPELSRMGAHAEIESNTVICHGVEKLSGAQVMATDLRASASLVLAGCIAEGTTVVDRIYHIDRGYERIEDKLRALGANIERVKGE

| SMILES | MIC (Staphylococcus aureus [1]) [µM] | MIC [2] [µM] | MIC (Streptococcus pneumoniae [3]) [µM] | IC50 [4] [µM] | IC50 [5] [µM] | MIC (Staphylococcus aureus [6]) [µM] | MIC (Escherichia coli [7]) [µM] | MIC (Streptococcus pneumoniae [8]) [µM] | MIC (Enterococcus faecalis [9]) [µM] | MIC (Escherichia coli [10]) [µM] | MIC (Enterococcus faecalis [11]) [µM] |
| --- | --- | --- | --- | --- | --- | --- | --- | --- | --- | --- | --- |
| CCCCCCCC1C(=O)N(c2ccc(Cl)cc2)N(c2ccc(Cl)cc2)C1=O | 100 (≈ 41.9 µg/mL) | 200 (≈ 83.9 µg/mL) | > 200 | > 50 | 42 | 100 (≈ 41.9 µg/mL) | > 200 | 6.25 (≈ 2.62 µg/mL) | 100 (≈ 41.9 µg/mL) | > 200 | 200 (≈ 83.9 µg/mL) |
| COc1cccc(CC2C(=O)N(c3ccc(Cl)cc3)N(c3ccc(Cl)cc3)C2=O)c1 | > 200 | 200 (≈ 88.3 µg/mL) | > 200 | > 50 | 50 | – | > 200 | 200 (≈ 88.3 µg/mL) | – | > 200 | > 200 |
| O=C1C(CCCc2ccccc2)C(=O)N(c2ccc(Cl)cc2)N1c1ccc(Cl)cc1 | 200 (≈ 87.9 µg/mL) | > 200 | > 200 | 44.3 | 10 | 200 (≈ 87.9 µg/mL) | > 200 | 25 (≈ 11 µg/mL) | 200 (≈ 87.9 µg/mL) | 200 (≈ 87.9 µg/mL) | > 200 |
| O=C1C(CCc2ccccc2)C(=O)N(c2ccc(Cl)cc2)N1c1ccc(Cl)cc1 | 200 (≈ 85.1 µg/mL) | 200 (≈ 85.1 µg/mL) | > 200 | > 50 | 35 | 200 (≈ 85.1 µg/mL) | > 200 | 50 (≈ 21.3 µg/mL) | 200 (≈ 85.1 µg/mL) | 200 (≈ 85.1 µg/mL) | > 200 |
| O=C1C(Cc2cccc(C(F)(F)F)c2)C(=O)N(c2ccc(Cl)cc2)N1c1ccc(Cl)cc1 | > 200 | > 200 | > 200 | > 50 | 18 | – | > 200 | 50 (≈ 24 µg/mL) | – | > 200 | > 200 |
| O=C1C(Cc2ccccc2)C(=O)N(c2ccc(Cl)cc2)N1c1ccc(Cl)cc1 | 200 (≈ 82.3 µg/mL) | > 200 | > 200 | > 50 | > 50 | 200 (≈ 82.3 µg/mL) | > 200 | 200 (≈ 82.3 µg/mL) | – | > 200 | > 200 |
| CCN(CC)CCC1C(=O)N(c2ccc(Cl)cc2)N(c2ccc(Cl)cc2)C1=O | > 200 | 200 (≈ 84.1 µg/mL) | > 200 | > 50 | > 50 | 100 (≈ 42 µg/mL) | > 200 | 100 (≈ 42 µg/mL) | 200 (≈ 84.1 µg/mL) | > 200 | 200 (≈ 84.1 µg/mL) |
| CCC(CC)CC1C(=O)N(c2ccc(Cl)cc2)N(c2ccc(Cl)cc2)C1=O | 100 (≈ 40.5 µg/mL) | 200 (≈ 81.1 µg/mL) | > 200 | > 50 | 50 | 100 (≈ 40.5 µg/mL) | > 200 | 25 (≈ 10.1 µg/mL) | 100 (≈ 40.5 µg/mL) | 200 (≈ 81.1 µg/mL) | 200 (≈ 81.1 µg/mL) |
| CC1(CCOCc2ccccc2)C(=O)N(c2ccc(Cl)cc2)N(c2ccc(Cl)cc2)C1=O | > 200 | > 200 | > 200 | > 50 | 20 | 200 (≈ 93.9 µg/mL) | > 200 | 100 (≈ 46.9 µg/mL) | – | > 200 | > 200 |
| O=C1C(Cc2cc(C(F)(F)F)cc(C(F)(F)F)c2)C(=O)N(c2ccc(Cl)cc2)N1c1ccc(Cl)cc1 | 25 (≈ 13.7 µg/mL) | 50 (≈ 27.4 µg/mL) | > 200 | > 50 | 12 | 25 (≈ 13.7 µg/mL) | 50 (≈ 27.4 µg/mL) | 6.25 (≈ 3.42 µg/mL) | 25 (≈ 13.7 µg/mL) | > 200 | 50 (≈ 27.4 µg/mL) |
